Test results reported in publication PMC6701634 (Cell, 2018).
Each block holds one compound with its values, some of them ahead of it.

What was measured:
[1] = tested on: primary leukemic BM cells isolated from MLL-AF9-induced AML mice; assay: Ex vivo apoptosis; type: cell-based, mouse; settings: 18 hr, Annexin V-positive cells
How it was run: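 Leukemic mice (>80% GFP+ in PB); BM flushed from femur and tibia, erythrocytes lysed, cells strained. Cells cultured in StemPro-34 with 10 ng/ml IL3, IL6, TPO and SCF, 1.5*10^5 cells per well. Treated 16–18 hr, 5% CO2, with DMSO stocks diluted 1:1000; DMSO-only control. Stained with Annexin V-PE and 7AAD; flow read-out of GFP and PE. Triplicates, mean ± SD.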

[2] = tested on: primary human leukemia cells from 5 individual patients; assay: Ex vivo killing of primary human leukemia cells; type: cell-based; settings: 18–20 hr; for leukemia cell apoptosis: comparable inhibitor concentrations
How it was run: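 BM mononuclear cells from newly diagnosed, untreated AML patients, isolated by Ficoll after BM biopsy. Used fresh or frozen; frozen cells thawed straight into IMDM with 50% FBS plus DNaseI. Viability stained with Annexin V and 7AAD after blocking with 20% human serum.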

CKIδ = CKIδ (Homo sapiens, UniProt P48730); assay: KINOMEscan binding assay; settings: Figure 1C
CKIα [3] = molecular target: CKIα (Homo sapiens, UniProt P48729); assay: KINOMEscan binding assay; settings: Figure 1C
CKIε = CKIε (Homo sapiens, UniProt P49674); assay: KINOMEscan binding assay; settings: Figure 1C
CDK9 = CDK9 (Homo sapiens, UniProt P50750); assay: KINOMEscan binding to transcriptional kinases; settings: for CDK9 Kd (direct binding affinity): Figure 4D
CDK7 = CDK7 (Homo sapiens, UniProt P50613); assay: KINOMEscan binding to transcriptional kinases; settings: for CDK7 Kd (direct binding affinity): Figure 4D
p53 in RKO cells = assay: Western blot of RKO cells treated with A-series inhibitors; type: cell-based, human; settings: 18 hr
How it was run: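 RKO cells grown in DMEM with 10% serum. Treated 18 hr with test compounds at several concentrations or DMSO. Lysates immunoblotted.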

GSK3α/β = assay: KINOMEscan binding assay; settings: Figure 1C
CDK19 = CDK19 (Homo sapiens, UniProt Q9BWU1); assay: KINOMEscan binding to transcriptional kinases; settings: Figure S4B
[4] = tested on: Pol II CTD phosphorylation at Ser2 and Ser5; assay: Western blot of Pol II CTD phosphorylation, primary mouse AML cells; type: cell-based; settings: ex vivo 6 hr
How it was run: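 Primary spleen cells from MLL-AF9 AML mice treated ex vivo for 6 hr with test compounds at several concentrations or DMSO. DMSO stocks diluted 1:1000 into medium. Immunoblot with PP2Ac as loading control.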

Myc, Mdm2, Mcl1 mRNA = assay: qPCR analysis of mouse primary AML BM cells; type: cell-based; settings: 1 μM, 4 hr ex vivo
How it was run: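 Primary BM AML cells from MLL-AF9 mice treated ex vivo for 4 hr with 1 μM test compound or DMSO (stocks diluted 1:1000). Myc, Mdm2, Mcl1 and Axin2 transcripts measured by qPCR. N = 3, mean ± SD, Student's t test.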

[5] = tested on: Pol II CTD phosphorylation at Ser2 and Ser5; assay: Western blot of Pol II CTD phosphorylation, MV4–11 cells; type: cell-based; settings: MV4–11 human AML cells
CDK13 = CDK13 (Homo sapiens, UniProt Q14004); assay: KINOMEscan binding to transcriptional kinases; settings: Figure S4B
[6] = tested on: MYC, MDM2, AXIN2, CCND1 mRNA in MV4–11 cells; assay: qPCR mRNA analysis of MV4–11 cells; type: cell-based, human; settings: 4 hr; A51 2μM, A86 2μM, BTX161 25μM
How it was run: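 MV4–11 cells were treated for 4 hr with test compounds or DMSO, and transcripts were measured by qPCR. Three replicates (N = 3) were run, given as mean ± SD and compared by Student's t test.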

[7] = tested on: heavy burden MLL-AF9 leukemic mice; assay: Acute in vivo anti-leukemic effect, single oral dose; parameters: species or system mouse
How it was run: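 MLL-AF9-IRES-GFP retrovirus-transduced BM cells were passaged through sublethally irradiated (500 rad) mice. 50,000 GFP+ BM cells were then injected IV into irradiated (250 rad) C57BL/6 WT mice aged 8–12 weeks. Mice with >80% GFP+ cells in PB got a single oral dose (e.g. 10 or 20 mg/kg) or vehicle and were sacrificed at short time points (5–6 or 16 hr). Read-outs: […], absolute BM GFP+ blast counts, H&E sections and blood smears; mean ± SD, N ≥ 3.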

CDK11b = CDK11b (Homo sapiens, UniProt P21127); assay: KINOMEscan binding to transcriptional kinases; settings: Figure S4B
[8] = tested on: mouse splenic AML cells (MLL-AF9); assay: Rapid-hit ex vivo AML killing assay; type: cell-based; settings: 5 mins exposure, washout, further incubation
How it was run: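 Mouse AML cells were plated at 1.5 × 10^5 per 0.15 mL in StemPro-34 with IL3, IL6, TPO and SCF (10 ng/ml each) at 5% CO2. Test compound was added from DMSO stock diluted 1:1000, with DMSO alone as control. At the set times cells were spun, resuspended in drug-free medium and kept for 18 hr total. Cells were stained with Annexin V-PE/7AAD and read by flow for GFP and PE.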

[9] = tested on: MV4–11 cells (DDR, p53, MDM2, MYC, MCL1); assay: Western blot of MV4–11 cells; type: cell-based, human; settings: 6.5 hr
How it was run: (§1)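 MV4–11 cells were exposed to test compounds at set concentrations or DMSO for 6.5 hr and analysed by western blot, with PP2Ac as loading control.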

CDK11a = CDK11a (Homo sapiens, UniProt Q9UQ88); assay: KINOMEscan binding to transcriptional kinases; settings: Figure S4B
[10] = tested on: cKit^HiCD11b^Low progenitors from Tet2^−/−;Flt3^ITD mice; assay: Ex vivo apoptotic killing of Tet2−/−; type: cell-based, mouse; settings: 16 hr after treatment
CDK8 = CDK8 (Homo sapiens, UniProt P49336); assay: KINOMEscan binding to transcriptional kinases; settings: Figure S4B
[11] = tested on: MV4–11 cells (pSer2/5 CTD, DDR, p53, MDM2, caspase 3); assay: Western blot of MV4–11 cells, single and combination treatment; type: cell-based, human; settings: for DDR, p53, MDM2 and caspase 3 activation: MV4–11, single agent (BTX161 6 hr, iCDK9 4 hr, THZ1 4 hr)
How it was run: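 MV4–11 cells treated at several concentrations, alone or combined: CKIα degrader for 6 hr, CDK9 inhibitor for 4 hr, CDK7 inhibitor for 4 hr. Lysates immunoblotted, with PP2Ac as loading control.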

CKIα [12] = assay: Western blot of CKIα degradation in human AML cells; type: cell-based; settings: MV4–11 cells, 6.5 hr
How it was run: as §1

normal C57BL/6 mice = assay: 7-day daily treatment for maximal tolerated dose; type: in vivo, mouse; settings: 7 days

Chain of CDK7 (P50613 whole entry): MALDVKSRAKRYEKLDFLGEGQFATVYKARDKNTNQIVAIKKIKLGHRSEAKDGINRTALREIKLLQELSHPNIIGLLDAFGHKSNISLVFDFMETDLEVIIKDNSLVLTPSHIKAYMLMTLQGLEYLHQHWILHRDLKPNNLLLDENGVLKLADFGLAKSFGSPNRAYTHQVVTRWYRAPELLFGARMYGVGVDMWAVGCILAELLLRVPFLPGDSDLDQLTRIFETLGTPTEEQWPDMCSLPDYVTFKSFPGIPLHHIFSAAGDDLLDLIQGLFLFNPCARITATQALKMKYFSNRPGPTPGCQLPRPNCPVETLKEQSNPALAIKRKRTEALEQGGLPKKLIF
Chain of CDK9 (P50750 whole entry): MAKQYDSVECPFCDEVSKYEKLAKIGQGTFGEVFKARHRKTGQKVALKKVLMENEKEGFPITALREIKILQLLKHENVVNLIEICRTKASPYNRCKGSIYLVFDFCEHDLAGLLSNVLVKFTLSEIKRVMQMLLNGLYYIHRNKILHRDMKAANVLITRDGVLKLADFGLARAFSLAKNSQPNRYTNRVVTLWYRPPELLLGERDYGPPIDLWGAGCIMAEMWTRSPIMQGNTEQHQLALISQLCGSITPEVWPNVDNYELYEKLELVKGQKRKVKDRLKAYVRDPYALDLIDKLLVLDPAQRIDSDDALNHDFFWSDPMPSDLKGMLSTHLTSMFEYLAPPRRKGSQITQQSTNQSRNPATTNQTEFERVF
Chain of CKIδ (P48730 whole entry): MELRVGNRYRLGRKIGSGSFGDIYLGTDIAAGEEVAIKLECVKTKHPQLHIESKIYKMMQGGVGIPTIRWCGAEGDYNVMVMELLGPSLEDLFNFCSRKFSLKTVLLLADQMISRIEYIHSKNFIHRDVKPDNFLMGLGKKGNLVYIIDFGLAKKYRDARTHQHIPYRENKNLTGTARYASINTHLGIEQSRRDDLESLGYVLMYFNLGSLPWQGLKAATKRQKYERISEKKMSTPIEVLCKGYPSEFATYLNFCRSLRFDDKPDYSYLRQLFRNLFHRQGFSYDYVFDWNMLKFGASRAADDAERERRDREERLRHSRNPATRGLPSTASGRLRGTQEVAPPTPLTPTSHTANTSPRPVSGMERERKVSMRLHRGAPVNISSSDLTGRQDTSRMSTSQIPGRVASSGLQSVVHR
Chain of CKIε (P49674 whole entry): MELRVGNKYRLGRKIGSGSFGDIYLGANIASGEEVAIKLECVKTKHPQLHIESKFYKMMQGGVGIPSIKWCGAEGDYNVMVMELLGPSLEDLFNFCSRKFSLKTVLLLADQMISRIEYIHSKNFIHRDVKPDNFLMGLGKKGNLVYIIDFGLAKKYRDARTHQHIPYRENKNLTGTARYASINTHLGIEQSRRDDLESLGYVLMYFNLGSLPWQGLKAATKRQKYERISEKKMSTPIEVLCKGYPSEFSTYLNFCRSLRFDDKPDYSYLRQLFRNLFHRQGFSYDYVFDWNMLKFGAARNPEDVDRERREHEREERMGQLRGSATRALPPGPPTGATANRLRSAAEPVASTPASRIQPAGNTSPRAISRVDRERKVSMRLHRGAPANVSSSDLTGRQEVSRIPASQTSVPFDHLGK
Chain of CDK13 (Q14004 whole entry): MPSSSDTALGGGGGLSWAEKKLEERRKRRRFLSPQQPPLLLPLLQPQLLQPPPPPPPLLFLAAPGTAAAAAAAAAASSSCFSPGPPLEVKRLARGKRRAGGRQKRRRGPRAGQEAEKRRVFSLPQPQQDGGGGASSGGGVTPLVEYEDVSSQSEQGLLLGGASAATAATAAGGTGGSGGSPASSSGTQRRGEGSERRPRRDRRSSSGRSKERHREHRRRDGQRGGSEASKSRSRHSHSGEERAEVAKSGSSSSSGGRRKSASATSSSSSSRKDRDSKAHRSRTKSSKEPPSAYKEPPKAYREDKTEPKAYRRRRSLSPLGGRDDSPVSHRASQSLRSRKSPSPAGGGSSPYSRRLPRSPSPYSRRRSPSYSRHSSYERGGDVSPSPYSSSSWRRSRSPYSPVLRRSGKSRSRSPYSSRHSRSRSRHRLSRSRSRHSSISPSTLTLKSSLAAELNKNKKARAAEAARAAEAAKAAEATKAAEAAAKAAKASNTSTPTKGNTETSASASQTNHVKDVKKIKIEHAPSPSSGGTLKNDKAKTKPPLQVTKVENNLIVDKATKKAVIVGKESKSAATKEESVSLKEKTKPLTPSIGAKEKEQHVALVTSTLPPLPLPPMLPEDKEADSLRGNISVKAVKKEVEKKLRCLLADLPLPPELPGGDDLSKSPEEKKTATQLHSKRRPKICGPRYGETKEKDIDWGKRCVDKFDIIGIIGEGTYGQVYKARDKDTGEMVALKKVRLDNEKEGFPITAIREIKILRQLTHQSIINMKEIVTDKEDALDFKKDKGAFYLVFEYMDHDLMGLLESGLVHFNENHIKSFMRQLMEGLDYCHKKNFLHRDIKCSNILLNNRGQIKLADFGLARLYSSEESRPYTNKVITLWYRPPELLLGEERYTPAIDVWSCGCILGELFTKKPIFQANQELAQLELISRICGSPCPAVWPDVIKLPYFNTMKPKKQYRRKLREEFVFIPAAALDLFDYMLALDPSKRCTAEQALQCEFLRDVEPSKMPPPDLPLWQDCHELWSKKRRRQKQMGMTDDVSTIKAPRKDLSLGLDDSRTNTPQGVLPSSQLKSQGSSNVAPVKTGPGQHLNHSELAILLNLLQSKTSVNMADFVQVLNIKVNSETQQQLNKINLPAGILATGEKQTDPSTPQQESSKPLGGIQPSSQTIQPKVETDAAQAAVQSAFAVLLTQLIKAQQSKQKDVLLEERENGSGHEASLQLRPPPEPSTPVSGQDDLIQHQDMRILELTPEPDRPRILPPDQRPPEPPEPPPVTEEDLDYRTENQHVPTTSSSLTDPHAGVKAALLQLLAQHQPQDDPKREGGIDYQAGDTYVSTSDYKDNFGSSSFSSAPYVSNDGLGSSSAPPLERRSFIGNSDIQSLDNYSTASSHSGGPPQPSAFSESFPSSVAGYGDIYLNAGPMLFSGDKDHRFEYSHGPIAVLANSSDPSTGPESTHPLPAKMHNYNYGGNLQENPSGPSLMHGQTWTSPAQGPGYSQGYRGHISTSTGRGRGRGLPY
Chain of CDK11a (Q9UQ88 whole entry): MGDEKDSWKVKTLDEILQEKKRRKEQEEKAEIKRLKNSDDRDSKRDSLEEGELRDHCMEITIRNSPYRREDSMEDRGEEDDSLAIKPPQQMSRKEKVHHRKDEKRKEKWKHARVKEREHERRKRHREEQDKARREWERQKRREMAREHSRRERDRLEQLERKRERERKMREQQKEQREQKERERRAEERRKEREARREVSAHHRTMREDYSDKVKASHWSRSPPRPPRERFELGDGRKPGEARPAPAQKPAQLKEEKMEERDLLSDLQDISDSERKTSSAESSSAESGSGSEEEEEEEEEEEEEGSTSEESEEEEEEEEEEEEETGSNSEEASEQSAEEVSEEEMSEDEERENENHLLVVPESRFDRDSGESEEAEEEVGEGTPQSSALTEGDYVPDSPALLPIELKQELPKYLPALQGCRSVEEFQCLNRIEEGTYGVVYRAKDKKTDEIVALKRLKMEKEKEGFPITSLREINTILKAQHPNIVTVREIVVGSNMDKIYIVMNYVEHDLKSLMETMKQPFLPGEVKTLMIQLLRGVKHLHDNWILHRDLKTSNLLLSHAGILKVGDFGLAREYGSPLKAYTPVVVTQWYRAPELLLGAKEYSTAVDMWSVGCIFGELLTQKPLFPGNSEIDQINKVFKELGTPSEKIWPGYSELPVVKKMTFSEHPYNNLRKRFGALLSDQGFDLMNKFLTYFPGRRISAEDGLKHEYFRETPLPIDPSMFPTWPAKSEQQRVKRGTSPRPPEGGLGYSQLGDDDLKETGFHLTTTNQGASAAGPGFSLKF
Chain of CDK8 (P49336 whole entry): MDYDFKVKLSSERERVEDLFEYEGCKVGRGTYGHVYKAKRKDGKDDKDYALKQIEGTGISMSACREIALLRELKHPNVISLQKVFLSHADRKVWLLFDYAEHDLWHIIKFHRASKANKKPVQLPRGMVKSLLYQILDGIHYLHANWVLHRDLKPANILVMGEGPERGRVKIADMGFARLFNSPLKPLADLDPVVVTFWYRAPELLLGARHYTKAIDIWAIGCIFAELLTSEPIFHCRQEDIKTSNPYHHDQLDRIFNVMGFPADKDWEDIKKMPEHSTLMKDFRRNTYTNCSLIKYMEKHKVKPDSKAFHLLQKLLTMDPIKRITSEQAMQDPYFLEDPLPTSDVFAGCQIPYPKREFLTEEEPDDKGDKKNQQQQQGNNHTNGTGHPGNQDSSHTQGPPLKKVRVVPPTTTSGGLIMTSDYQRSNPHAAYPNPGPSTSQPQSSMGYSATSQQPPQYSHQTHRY
Chain of CKIα (Homo sapiens, UniProt P48729) (P48729 whole entry): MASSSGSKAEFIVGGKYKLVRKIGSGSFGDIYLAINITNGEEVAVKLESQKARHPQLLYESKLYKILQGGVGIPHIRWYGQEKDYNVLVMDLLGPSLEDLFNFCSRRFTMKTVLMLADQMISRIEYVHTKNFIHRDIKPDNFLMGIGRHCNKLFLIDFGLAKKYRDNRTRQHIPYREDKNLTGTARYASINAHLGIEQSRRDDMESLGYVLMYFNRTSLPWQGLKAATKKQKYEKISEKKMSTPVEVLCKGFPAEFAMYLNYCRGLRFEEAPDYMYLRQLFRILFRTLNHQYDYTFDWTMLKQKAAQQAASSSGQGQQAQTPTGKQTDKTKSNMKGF

SMILES: Cn1ncc(-c2nc(NC3CCC(NCc4cn[nH]c4)CC3)ncc2Cl)c1CC1CC1 [A75, (1R,4R)-N^1-((1H-pyrazol-4-yl)methyl)-N^4-(5-chloro-4-(5-(cyclopropylmethyl)-1-methyl-1H-pyrazol-4-yl)pyrimidin-2-yl)cyclohexane-1,4-diamine]
concentration highly effective in inducing leukemia cell apoptosis [1]: ≤ 160 nM

SMILES: CO[C@@H]1[C@H](N(C)C(=O)c2ccccc2)C[C@H]2O[C@]1(C)n1c3ccccc3c3c4c(c5c6ccccc6n2c5c31)C(=O)NC4 [midostaurin, reference compound]
leukemia cell apoptosis [2]: but not by A64 or midostaurin

affinity to CKIδ (CKIδ): high affinity
CKIα affinity (CKIα [3]): low CKIα affinity
affinity to CKIε (CKIε): high affinity
CDK9 Kd (direct binding affinity) (CDK9): poorly
CDK7 Kd (direct binding affinity) (CDK7): moderately
GSK3α/β affinity (GSK3α/β): high GSK3α/β affinity
SMILES: Cn1ncc(-c2nc(N[C@H]3CC[C@H](n4cccn4)CC3)ncc2Cl)c1CC1CC1 [A64, N-((1R,4R)-4-(1H-pyrazol-1-yl)cyclohexyl)-5-chloro-4-(5-(cyclopropylmethyl)-1-methyl-1H-pyrazol-4-yl)pyrimidin-2-amine]
leukemia cell apoptosis [2]: but not by A64 or midostaurin
p53 induction (p53 in RKO cells): only induces p53 at a high concentration

inhibition of CDK19 in binding screen (CDK19): hardly any inhibition
inhibition of CDK13 in binding screen (CDK13): hardly any inhibition
CDK9 Kd (direct binding affinity) (CDK9): low nM Kd values
inhibition of CDK9 (P-TEFb) in binding screen (CDK9; Figure S4B): high inhibition
CDK7 Kd (direct binding affinity) (CDK7): low nM Kd values
inhibition of CDK7 (TFIIH) in binding screen (CDK7; Figure S4B): high inhibition
inhibition of CDK11b in binding screen (CDK11b): hardly any inhibition
inhibition of CDK11a in binding screen (CDK11a): hardly any inhibition
inhibition of CDK8 in binding screen (CDK8): hardly any inhibition
SMILES: Cn1ncc(-c2nc(NC3CCC(N)CC3)ncc2F)c1CC1CC1 [A86, (1R,4R)-N^1-(4-(5-(cyclopropylmethyl)-1-methyl-1H-pyrazol-4-yl)-5-fluoropyrimidin-2-yl)cyclohexane-1,4-diamine]
concentration highly effective in inducing leukemia cell apoptosis [1]: ≤ 160 nM
Pol II CTD phosphorylation at Ser2 and Ser5 [4]: marked reduction
Myc, Mdm2, and Mcl1 mRNA expression (Myc, Mdm2, Mcl1 mRNA): significant reduction of Myc, Mdm2, and Mcl1 mRNA expression
Pol II CTD phosphorylation at Ser2 and Ser5 [5]: marked reduction
effect on mRNA expression (MYC, MDM2, Wnt targets) [6]: marked reduction in mRNA expression of MYC and MDM2
leukemic cell counts (GFP+) in BM and peripheral blood ([7]; 16 hr post single oral dose): 5%–10%
in vivo signaling in leukemic cells after single oral treatment ([7]; A51 20 mg/kg 3 and 6 hr, A86 10 mg/kg 5 hr, spleen AML cells WB): phospho-CTD inhibition with downregulation of MCL1 and activation of p53, DDR, and caspase 3
leukemia cell apoptosis [2]: leukemia cell apoptosis
IC50 ([2]; read-out: IC50 of killing effect, all 5 patient samples): 20 to 50 nM
AML cell killing after short exposure [8]: sufficient to induce significant AML cell killing
effect on DDR, p53, MDM2, MYC, MCL1 protein levels (WB) [9]: abolished the expression of MYC, MDM2, and the anti-apoptotic oncogene MCL1
ex vivo apoptotic killing of cKit^HiCD11b^Low progenitors [10]: superior to midostaurin

SMILES: CN(C)C/C=C/C(=O)Nc1ccc(C(=O)Nc2cccc(Nc3ncc(Cl)c(-c4c[nH]c5ccccc45)n3)c2)cc1 [THZ1]
pSer2/5 CTD ([11]; MV4–11, 4 hr, single agent): reduced the pSer2/5 CTD
DDR, p53, MDM2 and caspase 3 activation [11]: little effect on DDR, p53, and caspase 3 activation

SMILES: Cc1cccc2c1CN([C@H]1CCCC(=O)NC1=O)C2=O [BTX161, (S)-3-(4-methyl-1-oxoisoindolin-2-yl)azepane-2,7-dione]
CKIα degradation (CKIα [12]): mediates degradation of CKIα better than lenalidomide
effect on mRNA expression (MYC, MDM2, Wnt targets) [6]: upregulated all the Wnt targets including MYC and did not affect MDM2 mRNA expression
DDR, p53, MDM2 and caspase 3 activation [11]: augmented p53 and MDM2 protein expression
effect on DDR, p53, MDM2, MYC, MCL1 protein levels (WB) [9]: activates DDR and p53, while stabilizing the p53 antagonist MDM2

SMILES: Cn1ncc(-c2ccnc(N[C@H]3CC[C@H](N)CC3)n2)c1CC1CC1 [A14, (1R, 4R)-N^1-(4-(5-(cyclopropylmethyl)-1-methyl-1H-pyrazol-4-yl)pyrimidin-2-yl)cyclohexane-1,4-diamine]
concentration highly effective in inducing leukemia cell apoptosis [1]: ≤ 160 nM
effect on hematopoiesis at 5–10 mg/kg (normal C57BL/6 mice; 5–10 mg/kg): no adverse effect on hematopoiesis
effect on blood counts at doses above 10 mg/kg (normal C57BL/6 mice; doses above 10 mg/kg): transiently reduced the white blood cells (WBC) and platelet counts
